Bioassay records deposited in PubChem BioAssay by The Scripps Research Institute Molecular Screening Center.
Only some compounds are listed: those with a hit (about 3.7% of all), similar ones and a draw of the others.
TAAR1 antagonist: antagonists of human TAAR1; Q96RJ0; CHO RD-HGA16 TAAR1, Fluo-8 calcium fluorescence, antagonist; inhibition, % at 3 µM; 1.5% of 360,000 active; AID 624466;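 active means inhibition above a per-plate cutoff, the mean inhibition of test compounds on that plate plus 3 SD, cut at about 49% in these data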
Target sequence (Q96RJ0 whole entry, looked up): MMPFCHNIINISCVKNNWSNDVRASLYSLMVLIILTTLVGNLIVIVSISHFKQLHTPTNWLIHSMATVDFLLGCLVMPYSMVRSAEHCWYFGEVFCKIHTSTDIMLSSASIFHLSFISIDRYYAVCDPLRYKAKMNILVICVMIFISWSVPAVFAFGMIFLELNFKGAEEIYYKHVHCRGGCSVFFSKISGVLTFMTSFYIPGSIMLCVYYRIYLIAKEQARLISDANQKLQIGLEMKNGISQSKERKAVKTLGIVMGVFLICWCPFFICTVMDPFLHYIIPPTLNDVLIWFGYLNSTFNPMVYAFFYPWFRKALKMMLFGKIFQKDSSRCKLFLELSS
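Test system – hTAAR1-expressing CHO RD-HGA16 cells, Gα16-coupled · Reagent – β-PEA at EC80 concentration, post-compound challenge · Compound dosing – 3 µM, single point · Timing – 140 s kinetic read after compound, 140 s after agonist · Detection – Fluo-8 intracellular calcium dye fluorescence, real-time kinetic reads · Control set – DMSO and EC80 PEA controls · Repeats – n of 1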
NS3 helicase inh: blocks Hepatitis C virus NS3 helicase unwinding | inhibition, % at 10.9 µM | NS3 helicase DNA unwinding, Cy5 molecular beacon fluorescence | 0.56% of 290,000 active;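 active means inhibition above the mean of all tested compounds plus 3 SD, set per campaign, cut at about 35% in these data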
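Compound dosing – single dose, 10.9 µM nominal final, DMSO 0.8% final · System – NS3 helicase fragment of HCV · Buffer or medium – MOPS pH 6.5, MgCl2, DTT, Tween20, BSA · Signal – Cy5 beacon fluorescence read at start and 1 h · Also added – annealed dual-labelled DNA beacon duplex, ATP-started · Schedule – 1 h at 25 °C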
rCAG binder: binds r(CAG) RNA repeats; r(CAG) RNA repeat, TO-PRO-1 dye displacement fluorescence; inhibition, % at 3 µM; 1.3% of 370,000 active; AID 651821;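 active means inhibition above the plate cutoff, the mean of all test compounds on that plate plus 3 SD, cut at about 35% in these data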;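 further: higher means more dye released from RNA so lower well fluorescence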
TAAR1 agonist: human TAAR1 agonism | Q96RJ0 | CHO RD-HGA16 TAAR1, Fluo-8 calcium fluorescence; vehicle wells 0%, saturating PEA agonist 100% | activation, % at 3 µM | 0.99% of 360,000 active;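 active means activation above the mean activation of all test compounds in the run plus 3 SD, cut at about 38% in these data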
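Benchmarks: low control DMSO, high control PEA (EC100); System: CHO RD-HGA16 cells carrying human TAAR1 plus Gα16; Detection: Fluo-8 fluorescence, 5 s baseline then 140 s kinetic read; Schedule: 17-24 h plating, Fluo-8 75 min 37 °C, 30 min RT; Read-out basis: % activation from peak over basal fluorescence ratio, DMSO-to-PEA scaled.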
HCV core dimer: blocks dimerization of HCV core protein; TR-FRET GST/Flag-core106 dimerization, 1536-well; 0.33% of 300,000 active; inhibition, % at 5 µM; AID 1899;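 active means inhibition above the mean of all tested compounds plus 3 SD, set per screening campaign, cut at about 45% in these data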
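System – GST-tagged and Flag-tagged HCV core protein residues 1-106 · Repeats – one well for each compound · Technique – TR-FRET 671 and 617 nm emission · Doses – one concentration, 5 µM, in 0.5% DMSO · Times – 4 h, 22.5 °C incubation · Also added – Eu donor and XL665 acceptor anti-tag antibodies · Measure – percent inhibition of core106 dimerization signal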
rCAG binder conf: r(CAG) RNA repeat binding, confirmation | inhibition, % at 3 µM | 70% of 4,300 active | TO-PRO-1 dye displacement fluorescence | shares compounds with rCAG binder;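 active means inhibition above a per-plate cutoff, the mean inhibition of sample wells plus 3 SD, cut at about 35% in these data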;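 further: loss of TO-PRO-1 fluorescence as compound displaces dye from 1x1 AA loop RNA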
dCAG dye counter: counter-screen for rCAG RNA binders: DNA CAG dye complex inhibitors. shares compounds with rCAG binder. d(CAG) DNA oligo TO-PRO-1 dye displacement, fluorescence. inhibition, % at 3 µM. 94% of 4,300 active;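 active means inhibition above its plate's cutoff, the mean test-well inhibition plus 3 SD, cut at about 4.8% in these data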;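 further: hits displace the dye from DNA and so lower well fluorescence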
dCAG dye DR: counter-screen for rCAG binders: inhibitors of DNA CAG TO-PRO-1 complex. shares compounds with rCAG binder. DNA CAG/GTC duplex TO-PRO-1 dye displacement fluorescence. IC50, µM. 20% of 250 active. AID 686960; in the data active means IC50 below about 10 µM
Numbers stand for hits; i = inactive; nt = no result given.

SMILES	TAAR1 antagonist	NS3 helicase inh	rCAG binder	TAAR1 agonist	HCV core dimer	rCAG binder conf	dCAG dye counter	others
COC(=O)[C@]12C[C@H](CC(=O)NCCCCc3ccccc3)C(=O)N(Cc3cccc4ccccc34)C1=C[C@H](C(C)C)O[C@@H]2C1CC1	nt	nt	i	nt	nt	nt	nt
CCN(c1cccc(C)c1)S(=O)(=O)c1nnc(NC(=O)c2ccco2)s1	i	i	38.8	i	i	i	6.5
COc1cccc(Nc2nc3ccccc3nc2NS(=O)(=O)c2cccs2)c1	i	i	73.6	i	i	87.5	59.5
Cc1cccc(NC(=O)CCS(=O)(=O)c2ccccc2)c1C	nt	nt	i	nt	nt	nt	nt
O=C(CSc1nc2ccccc2nc1N1CCCCC1)N1CCN(C(c2ccccc2)c2ccc(Cl)cc2)CC1 (stereo not drawn)	nt	nt	i	nt	nt	nt	nt
CCCCc1ccc(S(=O)(=O)NC(=O)C2(C)CCN2C(=O)Cc2ccccc2)cc1 (stereo not drawn)	i	nt	39	i	nt	i	4.8
O=[N+]([O-])c1ccc(N/N=C/c2cccc(O)c2O)c(S(=O)(=O)N2CCOCC2)c1	i	i	35	i	i	i	18
CN1C(=O)C[C@@](C#N)(C(=O)NCc2ccccc2)[C@H]1c1ccccc1	nt	nt	i	nt	nt	nt	nt
COC(=O)[C@]12C[C@H](CC(=O)NCCC(C)C)C(=O)N(Cc3ccco3)C1=C[C@H](COCc1ccccc1)O[C@@H]2C	nt	nt	i	nt	nt	nt	nt
Cc1ccc(C(=O)Nc2ccc(S(=O)(=O)Nc3cnc4ccccc4n3)cc2)cc1	i	i	42.6	i	i	i	11.8
Cc1ccc(C(=O)N2CCC(Oc3cccnc3)CC2)cc1	nt	nt	i	nt	nt	nt	nt
COC(=O)c1cc2c(c3c4ccccc4n(S(=O)(=O)c4cccc(C)c4)c13)C(=O)N(C)C2	i	nt	i	i	nt	nt	nt
CC(C)=CCCC1=CC[C@H]2[C@@H](C1)C(C(C)C)=CC(=O)[C@@]2(C)O	i	nt	i	i	nt	nt	nt
CCCCc1ccc(S(=O)(=O)NC(=O)C2(C)CCN2C(=O)c2cccc(F)c2)cc1 (stereo not drawn)	i	nt	37	i	nt	i	6.5
COc1ccc(-c2ccc(-c3nc4c(c(=O)[nH]c(=O)n4Cc4ccccc4)n3C)o2)c([N+](=O)[O-])c1	i	i	i	i	i	nt	nt
CCCc1cc2c(OC)ccc(O)c2c(=O)n1C	i	nt	i	i	nt	nt	nt
Cc1ccc(-c2cc(C(=O)Nc3ccc(S(=O)(=O)Nc4cc(C)on4)cc3)c3ccccc3n2)c(C)c1	i	i	79	i	i	82	53
O=C(NCc1cccs1)C1CCN(S(=O)(=O)c2cccc3ccccc23)CC1	nt	nt	i	nt	nt	nt	nt
Cc1ccc(CNc2nc3c([nH]2)c(=O)n(C)c(=O)n3C)cc1	i	i	i	i	i	nt	nt
COCC(=O)N(Cc1ccccc1)c1ccccc1C(=O)Nc1cc(OC)ccc1OC	nt	nt	i	nt	nt	nt	nt
CCOc1ccc(-n2c(=S)sc3c(=O)n(-c4ccccc4)c(SCC(=O)O)nc32)cc1	i	i	39	i	i	i	5.7
CCOC(=O)c1c(C)[nH]c(C(=O)COC(=O)C2CC2)c1C	i	nt	i	i	nt	nt	nt
Cc1cccc(C(=O)Nc2sc3c(c2C(=O)O)CCCC3)c1	i	i	41	i	i	i	9.3
O=C(Nc1ccccc1C(=O)Nc1nnc(C(F)(F)F)s1)c1ccccc1	i	i	38	i	i	72	33
Cc1ccc(O)c(-c2cc(C(=O)Nc3ccc(S(=O)(=O)Nc4nc(C)cc(C)n4)cc3)[nH]n2)c1	i	i	55	i	i	40	12
SMILES	TAAR1 antagonist	NS3 helicase inh	rCAG binder	TAAR1 agonist	HCV core dimer	rCAG binder conf	dCAG dye counter	others
Cc1ccc(NC(=S)N(Cc2cccc(Br)c2)CC2CCC(C(=O)O)CC2)cc1Cl (stereo not drawn)	i	i	44	i	i	60	21	dCAG dye DR=i
Cc1cc(C)c(S(=O)(=O)/N=C2\C=C(NS(=O)(=O)c3ccccc3)C(=O)c3ccccc32)c(C)c1	i	i	44.6	i	i	85.1	56.8
Cc1[nH]nc2c1C(c1ccccc1)N(Cc1ccccc1)C2=O (stereo not drawn)	i	nt	i	i	nt	nt	nt
C=CCn1c(NC(=O)c2ccccc2Cl)c(C#N)c2nc3ccccc3nc21	i	i	69	i	i	67	29
CC1(C(=O)NS(=O)(=O)c2ccc(Cl)s2)CCN1C(=O)Cc1ccc(-c2ccccc2)cc1 (stereo not drawn)	i	nt	73.9	i	nt	75.1	37.6
CC(C)c1ccc(CC(=O)N2CCC2(C)C(=O)NS(=O)(=O)c2ccc(Cl)s2)cc1 (stereo not drawn)	i	nt	39.8	i	nt	40.8	10.9
COCCN(C(=O)Cc1cccs1)C(C(=O)NCc1ccc(OC)cc1)c1ccc(OC)cc1 (stereo not drawn)	i	i	i	i	i	nt	nt
Cc1cc(Nc2cccc(Cl)c2)nc(-c2ccccc2O)n1	i	i	36	i	i	i	10.0
COC(=O)[C@]12C[C@H](CC(=O)N3CCCC3)C(=O)N(Cc3cccc4ccccc34)C1=C[C@H](C(C)C)O[C@@H]2C1CC1	nt	nt	i	nt	nt	nt	nt
COc1cccc(OC(C)CCN2CCC(C(O)(c3ccccc3)c3ccccc3)CC2)c1 (stereo not drawn)	nt	nt	i	nt	nt	nt	nt
O=C(O)COc1ccc(/C=C/c2ccc3cccc([N+](=O)[O-])c3n2)cc1	i	i	37	i	i	i	8.4
Cc1ccc(NC(=O)Nc2nnc(CSCCOc3ccc(Cl)cc3)s2)cc1	i	i	i	i	i	nt	nt
COc1cc(C(=O)Nc2ccc(S(=O)(=O)Nc3cnc4ccccc4n3)cc2)cc(OC)c1OC	i	i	40.1	i	i	i	6.8
O=C(Nc1ccccc1C(=O)O)c1cc(S(=O)(=O)Nc2cccc(F)c2)ccc1Cl	i	i	45.5	i	i	i	9.3
Nc1[nH]c(C(=O)c2ccccc2)c(-c2cc(F)ccc2Br)c1C(=O)NCCc1c[nH]c2ccccc12	i	nt	i	i	nt	nt	nt
CC(=O)NC(Cc1ccccc1)C(=O)OCC(=O)c1ccc(Cl)cc1 (stereo not drawn)	i	i	i	i	i	nt	nt
O=C(Nc1c(-c2ccc(F)cc2)nc2ncccn12)c1ccc(F)cc1	nt	nt	i	nt	nt	nt	nt
O=C(Nc1ccc(C(=O)O)cc1)/C(=C\c1ccc2c(c1)OCO2)NC(=O)c1ccccc1	i	i	i	i	i	nt	nt
CC(=O)CC[C@H]1CC[C@]2(CCCN(C(=O)C3CCCC3)C2)O1	nt	nt	i	nt	nt	nt	nt
O=C(O)c1cc(-c2ccc(Cl)c(Cl)c2)n(-c2ccccc2)n1	i	i	41.1	i	i	i	i
O=C(CC1CCCC1)N[C@H](C(=O)N1CCC[C@H]1C(=O)NCc1ccccc1)c1ccccc1	i	nt	i	i	nt	nt	nt
